Results as given in ChEMBL document CHEMBL1154126, “Sulforaphane induces cell-cycle arrest and apoptosis in cultured human lung adenocarcinoma LTEP-A2 cells and retards growth of LTEP-A2 xenografts in vivo” (J Nat Prod, 2008).

Columns and labels:
[1] = Antiproliferative activity against human LTEP-A2 cells after 24 hrs by trypan blue exclusion assay; type: functional, cell-based; settings: LTEP-A2, 24 h
Method in brief: (§1)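 Suspension-grown LTEP-A2 cells in RPMI 1640 with 20% heat-inactivated bovine serum, penicillin and streptomycin. Exponentially growing cells were added at 400 000 cells/mL to medium with 6.25–50 µM compound. Trypan blue-excluding cells were counted at 3, 24, 48 and 72 h relative to controls. IC50 was interpolated from 24 h dose-response curves. Three independent experiments, mean ± SD.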

[2] = Antiproliferative activity against human LTEP-A2 cells assessed as viable cells at 12.5 uM after 24 hrs by trypan blue exclusion assay; type: functional; settings: LTEP-A2, 24 h, read-out: Activity; method in brief: as §1
LTEP-A2 = assay: Antiproliferative activity against human LTEP-A2 cells by trypan blue exclusion assay; type: functional, cell-based; method in brief: as §1
[3] = Antiproliferative activity against human LTEP-A2 cells assessed as viable cells at 25 uM after 24 hrs by trypan blue exclusion assay; type: functional; settings: LTEP-A2, 24 h, read-out: Activity; method in brief: as §1
OVCAR-3 = assay: Antiproliferative activity against human OVCAR-3 cells; type: functional, cell-based
[4] = Antiproliferative activity against human LS 174T cells; type: functional, cell-based; settings: LS174T
DU-145 = assay: Antiproliferative activity against human DU145 cells assessed as viable cells after 24 hrs; settings: DU-145, 24 h
Jurkat = assay: Antiproliferative activity against human lymphoblastoid cells using annexin-V FITC and PI staining by flow cytometry

Row | Structure (SMILES) | IC50 [1] | viability at 12.5 µM [2] | Activity (LTEP-A2) | viability at 25 µM [3] | IC50 (OVCAR-3) | IC50 [4] | IC50 (DU-145) | IC50 (Jurkat)
1 | S=C=NCCc1ccccc1 [PHENETHYLISOTHIOCYANATE] | 20 µM | 12% | Dose-dependent effect | 81% | 23.2 µM | 7 µM |  | 
2 | C[S+]([O-])CCCCN=C=S (stereo not given) [SULFORAPHANE] | 6.25 µM |  |  |  |  | 95 µM | 10 µM | 3.8 µM
